In brackets after ≈: the same amount, converted by molar mass.
Legend:
Staphylococcus aureus [1] = assay: Antibacterial activity against Staphylococcus aureus at 25 ug/ml incubated for 24 hrs by agar well diffusion method; format: functional; conditions: read-out: DIZ
In short: (§1)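 Bacteria grown in nutrient broth at 37 °C for 24 h, then subcultured at room temperature. Compounds dissolved in DMSO at 5 mg mL⁻¹ and 5–20 µL added to 6 mm wells, giving 25, 50, 75, 100 µg per well. Gentamicin was the positive control and DMSO the negative control. Plates held at 37 °C for 24 h, then inhibition zone diameter (mm) measured. Values are means of three determinations.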

Staphylococcus aureus [2] = assay: Antibacterial activity against Staphylococcus aureus at 50 ug/ml incubated for 24 hrs by agar well diffusion method; format: functional; conditions: read-out: DIZ; in short: as §1
Staphylococcus aureus [3] = assay: Antibacterial activity against Staphylococcus aureus at 75 ug/ml incubated for 24 hrs by agar well diffusion method; format: functional; conditions: read-out: DIZ; in short: as §1
Staphylococcus aureus [4] = assay: Antibacterial activity against Staphylococcus aureus at 100 ug/ml incubated for 24 hrs by agar well diffusion method; format: functional; conditions: read-out: DIZ; in short: as §1
Bacillus subtilis [5] = assay: Antibacterial activity against Bacillus subtilis at 25 ug/ml incubated for 24 hrs by agar well diffusion method; format: functional; conditions: read-out: DIZ; in short: as §1
Bacillus subtilis [6] = assay: Antibacterial activity against Bacillus subtilis at 50 ug/ml incubated for 24 hrs by agar well diffusion method; format: functional; conditions: read-out: DIZ; in short: as §1
Bacillus subtilis [7] = assay: Antibacterial activity against Bacillus subtilis at 75 ug/ml incubated for 24 hrs by agar well diffusion method; format: functional; conditions: read-out: DIZ; in short: as §1
Bacillus subtilis [8] = assay: Antibacterial activity against Bacillus subtilis at 100 ug/ml incubated for 24 hrs by agar well diffusion method; format: functional; conditions: read-out: DIZ; in short: as §1
Escherichia coli [9] = assay: Antibacterial activity against Escherichia coli at 25 ug/ml incubated for 24 hrs by agar well diffusion method; format: functional; conditions: read-out: DIZ; in short: as §1
Escherichia coli [10] = assay: Antibacterial activity against Escherichia coli at 50 ug/ml incubated for 24 hrs by agar well diffusion method; format: functional; conditions: read-out: DIZ; in short: as §1
Escherichia coli [11] = assay: Antibacterial activity against Escherichia coli at 75 ug/ml incubated for 24 hrs by agar well diffusion method; format: functional; conditions: read-out: DIZ; in short: as §1
Escherichia coli [12] = assay: Antibacterial activity against Escherichia coli at 100 ug/ml incubated for 24 hrs by agar well diffusion method; format: functional; conditions: read-out: DIZ; in short: as §1
Klebsiella pneumoniae [13] = assay: Antibacterial activity against Klebsiella pneumoniae at 25 ug/ml incubated for 24 hrs by agar well diffusion method; format: functional; conditions: read-out: DIZ; in short: as §1
Klebsiella pneumoniae [14] = assay: Antibacterial activity against Klebsiella pneumoniae at 50 ug/ml incubated for 24 hrs by agar well diffusion method; format: functional; conditions: read-out: DIZ; in short: as §1
Klebsiella pneumoniae [15] = assay: Antibacterial activity against Klebsiella pneumoniae at 75 ug/ml incubated for 24 hrs by agar well diffusion method; format: functional; conditions: read-out: DIZ; in short: as §1
Klebsiella pneumoniae [16] = assay: Antibacterial activity against Klebsiella pneumoniae at 100 ug/ml incubated for 24 hrs by agar well diffusion method; format: functional; conditions: read-out: DIZ; in short: as §1
Aspergillus niger [17] = assay: Antifungal activity against Aspergillus niger at 25 ug/ml incubated for 48 hrs by agar well diffusion method; format: functional; conditions: read-out: DIZ
In short: (§2)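 Compounds dissolved in DMSO at 5 mg mL⁻¹ and 5–20 µL added to 6 mm wells, giving 25, 50, 75, 100 µg per well. Bavistin was the positive control and DMSO the negative control. Plates incubated at 28 °C for 48 h, then inhibition zone diameter (mm) measured. Values are means of three determinations.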

Aspergillus niger [18] = assay: Antifungal activity against Aspergillus niger at 50 ug/ml incubated for 48 hrs by agar well diffusion method; format: functional; conditions: read-out: DIZ; in short: as §2
Aspergillus niger [19] = assay: Antifungal activity against Aspergillus niger at 75 ug/ml incubated for 48 hrs by agar well diffusion method; format: functional; conditions: read-out: DIZ; in short: as §2
Aspergillus niger [20] = assay: Antifungal activity against Aspergillus niger at 100 ug/ml incubated for 48 hrs by agar well diffusion method; format: functional; conditions: read-out: DIZ; in short: as §2
Candida albicans [21] = assay: Antifungal activity against Candida albicans at 25 ug/ml incubated for 48 hrs by agar well diffusion method; format: functional; conditions: read-out: DIZ; in short: as §2
Candida albicans [22] = assay: Antifungal activity against Candida albicans at 50 ug/ml incubated for 48 hrs by agar well diffusion method; format: functional; conditions: read-out: DIZ; in short: as §2
Candida albicans [23] = assay: Antifungal activity against Candida albicans at 75 ug/ml incubated for 48 hrs by agar well diffusion method; format: functional; conditions: read-out: DIZ; in short: as §2
Candida albicans [24] = assay: Antifungal activity against Candida albicans at 100 ug/ml incubated for 48 hrs by agar well diffusion method; format: functional; conditions: read-out: DIZ; in short: as §2
Fusarium oxysporum [25] = assay: Antifungal activity against Fusarium oxysporum at 25 ug/ml incubated for 48 hrs by agar well diffusion method; format: functional; conditions: read-out: DIZ; in short: as §2
Fusarium oxysporum [26] = assay: Antifungal activity against Fusarium oxysporum at 50 ug/ml incubated for 48 hrs by agar well diffusion method; format: functional; conditions: read-out: DIZ; in short: as §2
Fusarium oxysporum [27] = assay: Antifungal activity against Fusarium oxysporum at 75 ug/ml incubated for 48 hrs by agar well diffusion method; format: functional; conditions: read-out: DIZ; in short: as §2
Fusarium oxysporum [28] = assay: Antifungal activity against Fusarium oxysporum at 100 ug/ml incubated for 48 hrs by agar well diffusion method; format: functional; conditions: read-out: DIZ; in short: as §2
Erythrocyte = assay: Anti-inflammatory activity in human RBC assessed as inhibition of hypotonic solution-induced hemolysis after 10 mins by spectrophotometric method; format: functional, cell-based
In short: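 Human blood (heparinized) washed with 0.9% saline, packed cells made into a 40% v/v stock in isotonic phosphate buffer (154 mM NaCl, 10 mM sodium phosphate, pH 7.4). Stock RBC mixed with hypotonic buffer (50 mM NaCl, 10 mM phosphate, pH 7.4) plus sample at 20–100 µg mL⁻¹.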

Structure (SMILES) | zone of inhibition at 25 µg/mL (Staphylococcus aureus [1]) | zone of inhibition at 50 µg/mL (Staphylococcus aureus [2]) | zone of inhibition at 75 µg/mL (Staphylococcus aureus [3]) | zone of inhibition at 100 µg/mL (Staphylococcus aureus [4]) | zone of inhibition at 25 µg/mL (Bacillus subtilis [5]) | zone of inhibition at 50 µg/mL (Bacillus subtilis [6]) | zone of inhibition at 75 µg/mL (Bacillus subtilis [7]) | zone of inhibition at 100 µg/mL (Bacillus subtilis [8]) | zone of inhibition at 25 µg/mL (Escherichia coli [9]) | zone of inhibition at 50 µg/mL (Escherichia coli [10]) | zone of inhibition at 75 µg/mL (Escherichia coli [11]) | zone of inhibition at 100 µg/mL (Escherichia coli [12]) | zone of inhibition at 25 µg/mL (Klebsiella pneumoniae [13]) | zone of inhibition at 50 µg/mL (Klebsiella pneumoniae [14]) | zone of inhibition at 75 µg/mL (Klebsiella pneumoniae [15]) | zone of inhibition at 100 µg/mL (Klebsiella pneumoniae [16]) | zone of inhibition at 25 µg/mL (Aspergillus niger [17]) | zone of inhibition at 50 µg/mL (Aspergillus niger [18]) | zone of inhibition at 75 µg/mL (Aspergillus niger [19]) | zone of inhibition at 100 µg/mL (Aspergillus niger [20]) | also measured
CC(C)(C)OC(=O)N[C@@H](CS)C(=O)Oc1ccc2c(=O)c3ccccc3oc2c1 | 20 mm | 28 mm | 32 mm | 34 mm | 20 mm | 26 mm | 29 mm | 34 mm | 18 mm | 26 mm | 30 mm | 34 mm | 18 mm | 24 mm | 30 mm | 34 mm | 18 mm | 26 mm | 31 mm | 34 mm | zone of inhibition at 25 µg/mL (Candida albicans [21]): 17 mm; zone of inhibition at 50 µg/mL (Candida albicans [22]): 22 mm; zone of inhibition at 75 µg/mL (Candida albicans [23]): 28 mm; zone of inhibition at 100 µg/mL (Candida albicans [24]): 34 mm; zone of inhibition at 25 µg/mL (Fusarium oxysporum [25]): 18 mm; zone of inhibition at 50 µg/mL (Fusarium oxysporum [26]): 24 mm; zone of inhibition at 75 µg/mL (Fusarium oxysporum [27]): 30 mm; zone of inhibition at 100 µg/mL (Fusarium oxysporum [28]): 35 mm; IC50 (Erythrocyte): 32 µg/mL (≈ 77 µM)
CC[C@H](C)[C@H](N)C(=O)Oc1ccc2c(=O)c3ccccc3oc2c1.Cl | 7 mm | 12 mm | 19 mm | 23 mm | 11 mm | 17 mm | 20 mm | 24 mm | 10 mm | 13 mm | 18 mm | 22 mm | 8 mm | 13 mm | 18 mm | 24 mm | 10 mm | 15 mm | 18 mm | 23 mm | zone of inhibition at 25 µg/mL (Candida albicans [21]): 10 mm; zone of inhibition at 50 µg/mL (Candida albicans [22]): 14 mm; zone of inhibition at 75 µg/mL (Candida albicans [23]): 16 mm; zone of inhibition at 100 µg/mL (Candida albicans [24]): 20 mm; zone of inhibition at 25 µg/mL (Fusarium oxysporum [25]): 11 mm; zone of inhibition at 50 µg/mL (Fusarium oxysporum [26]): 15 mm; zone of inhibition at 75 µg/mL (Fusarium oxysporum [27]): 19 mm; zone of inhibition at 100 µg/mL (Fusarium oxysporum [28]): 21 mm; IC50 (Erythrocyte): 68 µg/mL
C[C@H](NC(=O)OC(C)(C)C)C(=O)Oc1ccc2c(=O)c3ccccc3oc2c1 | 6 mm | 10 mm | 14 mm | 19 mm | 8 mm | 14 mm | 19 mm | 22 mm | 17 mm | 14 mm | 20 mm | 23 mm | 6 mm | 13 mm | 19 mm | 22 mm | 8 mm | 12 mm | 15 mm | 18 mm | zone of inhibition at 25 µg/mL (Candida albicans [21]): 7 mm; zone of inhibition at 50 µg/mL (Candida albicans [22]): 12 mm; zone of inhibition at 75 µg/mL (Candida albicans [23]): 15 mm; zone of inhibition at 100 µg/mL (Candida albicans [24]): 17 mm; zone of inhibition at 25 µg/mL (Fusarium oxysporum [25]): 6 mm; zone of inhibition at 50 µg/mL (Fusarium oxysporum [26]): 10 mm; zone of inhibition at 75 µg/mL (Fusarium oxysporum [27]): 14 mm; zone of inhibition at 100 µg/mL (Fusarium oxysporum [28]): 18 mm; IC50 (Erythrocyte): 70 µg/mL (≈ 183 µM)
